Measurements gathered from unrelated publications.
Compare with care: the assays were run in different laboratories.
Target: Acetylcholinesterase (ache, Electrophorus electricus, UniProt O42275)
Observed: enzyme activity
Action: inhibitor
Technique: Ellman

Cc1ccc(Cn2cc(COc3ccc(-c4nnc(-c5ccccc5)o4)cc3)nn2)cc1  IC50: > 100 µM
CC(C)(C)OC(=O)NC1CCCN(C(=O)/C=C/c2ccc(Cl)cc2)C1 (stereo not shown)  IC50: > 50 µM
COc1ccc(-c2csc(N/N=C(/C=C/c3c(Cl)cccc3Cl)C(=O)O)n2)cc1  IC50: 0.499 µM
COc1ccc(-c2nnc(-c3ccc(OCc4cn(Cc5ccc(Cl)cc5)nn4)cc3)o2)cc1  IC50: > 100 µM
CC(C)(C)OC(=O)NC1CCCN(C(=O)/C=C/c2cccc(F)c2)C1 (stereo not shown)  IC50: 37.7 µM
CCN(C)C(=O)Oc1ccc(/C=C/C(=O)NC2CCN(Cc3ccccc3)CC2)cc1  IC50: 1.8 µM
CCOc1ccc(/C=C/C(=O)N2CCCC(NC(=O)OC(C)(C)C)C2)cc1OC (stereo not shown)  IC50: 35.2 µM
COc1cc(CCC(=O)N2CCC(Cc3ccccc3)CC2)ccc1OC(=O)N(C)C  IC50: 8.6 µM
Clc1ccc(Cn2cc(COc3ccc(-c4nnc(-c5ccccc5)o4)cc3)nn2)cc1  IC50: > 100 µM
O=C(O)C(/C=C/c1ccc(Cl)cc1)=N\Nc1nc(-c2ccccc2)cs1  IC50: 0.855 µM
CCN(C)C(=O)Oc1ccc(CCC(=O)N2CCC(Cc3ccccc3)CC2)cc1OC  IC50: 9.1 µM
CC(C)(C)OC(=O)NC1CCCN(C(=O)C=Cc2ccccc2)C1 (stereo not shown)  IC50: 39.4 µM
CCN(C)C(=O)Oc1ccc(CCC(=O)N2CCc3ccccc3C2)cc1  IC50: 8.3 µM
CC(C)(C)OC(=O)NC1CCCN(C(=O)/C=C/c2cccc(Cl)c2)C1 (stereo not shown)  IC50: > 50 µM
Fc1ccc(-c2nnc(-c3ccc(OCc4cn(Cc5ccccc5)nn4)cc3)o2)cc1  IC50: > 100 µM
O=C(O)C(/C=C/c1c(Cl)cccc1Cl)=N\Nc1nc(-c2ccc(Cl)cc2)cs1  IC50: 0.092 µM
Cc1ccc(Cn2cc(COc3ccc(-c4nnc(-c5ccc([N+](=O)[O-])cc5)o4)cc3)nn2)cc1  IC50: > 100 µM
CCN(C)C(=O)Oc1ccc(CCC(=O)N2CCN(Cc3ccccc3)CC2)cc1OC  IC50: 12.2 µM
CCOc1ccc(/C=C/C(=O)N2CCCC(NC(=O)OC(C)(C)C)C2)cc1 (stereo not shown)  IC50: > 50 µM
CCN(CC)C(=O)Oc1ccc(CCC(=O)N2CCC(Cc3ccccc3)CC2)cc1OC  IC50: 9.3 µM
Cc1ccc(/C=C/C(=O)N2CCCC(NC(=O)OC(C)(C)C)C2)cc1 (stereo not shown)  IC50: > 50 µM
Fc1ccc(-c2nnc(-c3ccc(OCc4cn(Cc5ccc(Br)cc5)nn4)cc3)o2)cc1  IC50: > 100 µM
CC(C)(C)OC(=O)NC1CCCN(C(=O)/C=C/c2ccccc2Cl)C1 (stereo not shown)  IC50: 19.7 µM
Brc1ccc(Cn2cc(COc3ccc(-c4nnc(-c5ccccc5)o4)cc3)nn2)cc1  IC50: > 100 µM
CCN(C)C(=O)Oc1ccc(CCC(=O)N2CCC(Cc3ccccc3)CC2)cc1  IC50: 6.1 µM
